Laboratory results from ChEMBL document CHEMBL4308921, “Structure-Activity Relationships of Central Nervous System Penetration by Fatty Acid Amide Hydrolase (FAAH)-Targeted Thyromimetic Prodrugs” (ACS Med Chem Lett, 2019).
Calls of active or inactive are those of the source. The rule behind the calls is not given here.

Assays:
[1] = Tmax in C57BL/6 mouse brain assessed as sobetirome level at 9.15 umol/kg, iv by LC-MS/MS analysis; format: ADME, organism-based; settings: in vivo
[2] = target: T1, Thyroid hormone receptor alpha (Homo sapiens) (UniProt P10827); test: Agonist activity at human TRalpha treated at 1 hr post FAAH inhibitor PF-3845 treatment and measured after 24 hrs by cell based luciferase reporter gene assay
T1 sequence (whole entry): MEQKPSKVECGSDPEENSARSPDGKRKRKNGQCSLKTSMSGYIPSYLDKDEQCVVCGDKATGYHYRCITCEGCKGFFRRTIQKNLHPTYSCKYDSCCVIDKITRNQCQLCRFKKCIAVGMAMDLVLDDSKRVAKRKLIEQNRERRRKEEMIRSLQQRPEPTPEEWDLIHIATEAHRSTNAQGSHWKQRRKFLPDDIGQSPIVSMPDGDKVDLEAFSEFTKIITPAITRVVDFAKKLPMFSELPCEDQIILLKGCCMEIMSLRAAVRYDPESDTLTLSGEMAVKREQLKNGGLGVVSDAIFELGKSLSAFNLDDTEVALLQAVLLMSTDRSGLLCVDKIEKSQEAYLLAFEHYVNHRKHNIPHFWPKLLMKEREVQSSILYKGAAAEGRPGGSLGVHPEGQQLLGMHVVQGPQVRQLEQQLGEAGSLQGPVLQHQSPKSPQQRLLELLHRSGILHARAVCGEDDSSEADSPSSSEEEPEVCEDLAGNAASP
Summary of the method: (§1)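 A plate-based luciferase reporter assay measured TRα or TRβ activation as dose-response curves, run in the presence of the FAAH inhibitor PF-3845. Data are mean ± SEM, n = 3.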

[3] = Brain to serum permeability coefficient, Kp of the compound in C57BL/6 mouse assessed as sobetirome level at 9.15 umol/kg, po via gavage measured up to 24 hrs by LC-MS/MS analysis; format: ADME, organism-based
[4] = Clearance in C57BL/6 mouse at 9.15 umol/kg, iv by LC-MS/MS analysis; format: ADME, organism-based; settings: in vivo
[5] = Brain to serum permeability coefficient, Kp of the compound in C57BL/6 mouse assessed as sobetirome level at 3.05 umol/kg, ip after 1 hr by LC-MS/MS analysis; format: ADME, organism-based
[6] = Terminal half life in C57BL/6 mouse at 9.15 umol/kg, iv by LC-MS/MS analysis; format: ADME, organism-based; settings: in vivo, read-out: beta t1/2 (converted)
[7] = target: T2, Fatty-acid amide hydrolase 1 (Homo sapiens, UniProt O00519); test: Prodrug activation in COS7 cells overexpressing human FAAH assessed as FAAH-mediated sobetirome formation by measuring compound hydrolysis rate at 100 uM by LC-MS/MS analysis; format: cell-based
T2 sequence (O00519 whole entry): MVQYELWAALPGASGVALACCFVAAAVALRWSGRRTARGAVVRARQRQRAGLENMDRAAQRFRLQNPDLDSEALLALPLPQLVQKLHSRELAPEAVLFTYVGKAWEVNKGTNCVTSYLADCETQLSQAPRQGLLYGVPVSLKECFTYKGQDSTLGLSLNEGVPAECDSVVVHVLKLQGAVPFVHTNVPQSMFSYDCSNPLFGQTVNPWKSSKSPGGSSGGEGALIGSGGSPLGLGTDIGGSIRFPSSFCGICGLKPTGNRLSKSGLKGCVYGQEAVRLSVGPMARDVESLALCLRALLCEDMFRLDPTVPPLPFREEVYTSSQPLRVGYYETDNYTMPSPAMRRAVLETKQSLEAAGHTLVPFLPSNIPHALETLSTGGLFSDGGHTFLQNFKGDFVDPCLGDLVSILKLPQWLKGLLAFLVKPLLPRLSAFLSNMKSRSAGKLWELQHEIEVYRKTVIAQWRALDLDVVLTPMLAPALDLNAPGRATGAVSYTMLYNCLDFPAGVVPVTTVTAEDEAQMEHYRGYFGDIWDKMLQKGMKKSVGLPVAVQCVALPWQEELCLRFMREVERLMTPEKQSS
Summary of the method: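 Hydrolysis kinetics were measured in homogenate of COS-7 cells overexpressing human FAAH, with prodrug substrate at 100 µM. Rate is given as nmol mg-1 min-1, mean ± SEM, n = 3.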

[8] = target: T3, Thyroid hormone receptor beta (Homo sapiens) (UniProt P10828); test: Agonist activity at human TRbeta treated at 1 hr post FAAH inhibitor PF-3845 treatment and measured after 24 hrs by cell based luciferase reporter gene assay; summary of the method: as §1
T3 sequence (whole entry): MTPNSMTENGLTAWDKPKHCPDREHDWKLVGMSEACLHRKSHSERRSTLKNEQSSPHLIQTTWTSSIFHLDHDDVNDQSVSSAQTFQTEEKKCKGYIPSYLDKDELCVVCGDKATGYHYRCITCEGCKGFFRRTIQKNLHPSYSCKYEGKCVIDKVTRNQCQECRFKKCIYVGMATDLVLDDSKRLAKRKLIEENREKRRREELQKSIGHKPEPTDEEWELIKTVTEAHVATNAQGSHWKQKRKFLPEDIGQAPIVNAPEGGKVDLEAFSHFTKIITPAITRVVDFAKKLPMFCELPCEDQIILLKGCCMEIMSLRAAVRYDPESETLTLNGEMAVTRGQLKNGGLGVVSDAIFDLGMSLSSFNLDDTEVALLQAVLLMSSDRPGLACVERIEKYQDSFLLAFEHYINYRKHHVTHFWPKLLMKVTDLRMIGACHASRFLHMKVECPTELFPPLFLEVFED

[9] = Prodrug activation in C57BL/6 mouse serum assessed as FAAH-mediated sobetirome formation at 3.05 umol/kg, ip after 1 hr by LC-MS/MS analysis; format: organism-based; settings: in vivo
[10] = Brain to serum permeability coefficient, Kp of the compound in C57BL/6 mouse assessed as sobetirome level at 9.15 umol/kg, iv measured up to 24 hrs by LC-MS/MS analysis; format: ADME, organism-based
[11] = Oral bioavailability in C57BL/6 mouse at 9.15 umol/kg administered via gavage by LC-MS/MS analysis; format: ADME, organism-based; settings: in vivo
[12] = AUC (0 to 24 hrs) in C57BL/6 mouse brain assessed as sobetirome level at 9.15 umol/kg, iv by LC-MS/MS analysis; format: ADME, organism-based; design: dose 9.15 umol/kg, time < 24 hr, route intravenous; settings: in vivo
[13] = Tmax in C57BL/6 mouse serum assessed as sobetirome level at 9.15 umol/kg, iv by LC-MS/MS analysis; format: ADME, organism-based; settings: in vivo
[14] = AUC (0 to 24 hrs) in C57BL/6 mouse brain assessed as sobetirome level at 9.15 umol/kg, po via gavage by LC-MS/MS analysis; format: ADME, organism-based; design: dose 9.15 umol/kg, time < 24 hr, route oral; settings: in vivo
[15] = Prodrug activation in C57BL/6 mouse brain assessed as FAAH-mediated sobetirome formation at 3.05 umol/kg, ip after 1 hr by LC-MS/MS analysis; format: organism-based; settings: in vivo

- Tmax [1]: 0.5 h
- Activity [2]: Active
- Kp [3]: 0.44
- clearance [4]: 91.7 mL/min/kg
- Kp [5]: 3.17
- half-life [6]: 8.8 h
- Drug metabolism [7]: 3.2 nmol/mg/min
- Activity [8]: Active
- Drug uptake [9]: 17.2 ng/g
- Kp [10]: 0.82
- bioavailability [11]: 19.5%
- AUC [12]: 694 ng·h/g
- Tmax [13]: 0.5 h
- AUC [14]: 378 ng·h/g
- Drug uptake [15]: 53.1 ng/g
Structure (SMILES): CNC(=O)COc1cc(C)c(Cc2ccc(O)c(C(C)C)c2)c(C)c1
